Assay results from ChEMBL document CHEMBL3259651, “Bis(4-hydroxy-2H-chromen-2-one): synthesis and effects on leukemic cell lines proliferation and NF-κB regulation” (Bioorg Med Chem, 2014).
Calls of active or inactive are those of the source. The rule behind the calls is not given here.

Assays:
[1] = molecular target: T1, Nuclear factor NF-kappa-B complex (Homo sapiens) (UniProt Q00653+P19838+Q04206); test: Inhibition of NF-kappaB transactivation in TNF-alpha-stimulated human K562 cells at 10 to 100 uM preincubated for 2 hrs followed by TNF-alpha challenge measured after 6 hrs by dual luciferase reporter gene assay; type: cell-based
Procedure, shortened: (§1)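 Cells co-transfected with 5 µg of a firefly luciferase reporter carrying five consensus NF-κB sites plus 5 µg of a Renilla TK control plasmid. 24 h later, compound for 2 h, then ± 20 ng/ml TNF-α for 6 h more. Firefly:Renilla ratio, TNF-α-only cells set to 100%. Three independent measurements in quadruplicate.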

K562 = test: Cytotoxicity against human K562 cells assessed as growth inhibition at 10 to 100 uM after 24 to 72 hrs by trypan blue exclusion assay; type: functional, cell-based
Procedure, shortened: (§2)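 Trypan blue counting of proliferation (cells/mL) and viability. Exponential-phase cells were seeded at 200,000 cells/mL in RPMI 1640 with 10% heat-inactivated FCS at 37 °C and 5% CO2. They were treated from 50 mM DMSO stocks against DMSO-matched controls and read at 24, 48 and 72 h (PBMCs at 24 and 48 h).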

[2] = Cell cycle arrest in human […] cells assessed as accumulation at G0/G1 phase at 25 uM measured at 24 hrs by propidium iodide staining-based flow cytometric analysis; type: functional
Procedure, shortened: (§3)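 Cells in exponential phase at 200,000 cells/mL in RPMI 1640 with 10% heat-inactivated FCS, 37 °C, 5% CO2, treated from DMSO stocks alongside DMSO vehicle controls. Cell cycle distribution was analysed at time points between 8 and 72 h.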

PBMC = test: Cytotoxicity against human PBMC assessed as effect on cell viability at >100 uM after 24 to 48 hrs by trypan blue exclusion assay; type: cell-based; procedure, shortened: as §2
Jurkat [3] = test: Cytotoxicity against human Jurkat cells assessed as growth inhibition at 10 uM after 48 hrs by trypan blue exclusion assay; type: functional, cell-based; procedure, shortened: as §2
Jurkat [4] = test: Cell cycle arrest in human Jurkat cells assessed as accumulation at G0/G1 phase at 50 uM at 8 hrs by propidium iodide staining-based flow cytometric analysis; type: functional; procedure, shortened: as §3
Jurkat [5] = test: Cytotoxicity against human Jurkat cells assessed as growth inhibition at 50 uM after 24 to 72 hrs by trypan blue exclusion assay; type: functional, cell-based; procedure, shortened: as §2
K652 = test: Cytotoxicity against human […] cells assessed as growth inhibition at 25 uM after 24 hrs by trypan blue exclusion assay; type: functional, cell-based; procedure, shortened: as §2
[6] = molecular target: T1, Nuclear factor NF-kappa-B complex (Homo sapiens); test: Inhibition of NF-kappaB in human K562 cells assessed as reduction of TNF-alpha-induced CFLAR mRNA expression preincubated for 2 hrs followed by TNF-alpha challenge measured after 6 hrs by qRT-PCR analysis; type: cell-based
Procedure, shortened: (§4)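 K-562 cells given compound for 2 h, then cultured ± 20 ng/ml TNF-α for 6 h. Total RNA analysed by qRT-PCR with ICAM1- and CFLAR-specific primers, expressed as target/β-actin mRNA ratio; mean ± SD of 3 independent experiments.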

[7] = molecular target: T1, Nuclear factor NF-kappa-B complex (Homo sapiens); test: Inhibition of NF-kappaB transactivation in TNF-alpha-stimulated human Jurkat cells preincubated for 2 hrs followed by TNF-alpha challenge measured after 6 hrs by dual luciferase reporter gene assay; type: cell-based; procedure, shortened: as §1
[8] = molecular target: T1, Nuclear factor NF-kappa-B complex (Homo sapiens); test: Inhibition of NF-kappaB in human K562 cells assessed as reduction of TNF-alpha-induced ICAM1 mRNA expression preincubated for 2 hrs followed by TNF-alpha challenge measured after 6 hrs by qRT-PCR analysis; type: cell-based; procedure, shortened: as §4
Jurkat [9] = test: Cytotoxicity against human Jurkat cells assessed as reduction of cell viability at 50 uM after 24 hrs by trypan blue exclusion assay; type: functional, cell-based; procedure, shortened: as §2
Jurkat [10] = test: Cytotoxicity against human Jurkat cells assessed as growth inhibition at 25 uM after 24 hrs by trypan blue exclusion assay; type: functional, cell-based; procedure, shortened: as §2
[11] = molecular target: T1, Nuclear factor NF-kappa-B complex (Homo sapiens); test: Inhibition of NF-kappaB transactivation in TNF-alpha-stimulated human K562 cells preincubated for 2 hrs followed by TNF-alpha challenge measured after 6 hrs by dual luciferase reporter gene assay; type: cell-based; procedure, shortened: as §1
[12] = molecular target: T2, NF-kappa-B inhibitor alpha (Homo sapiens) (UniProt P25963); test: Inhibition of IkappaB-alpha degradation in TNF-alpha-stimulated human Jurkat cells at 40 uM preincubated for 2 hrs followed by TNF-alpha challenge measured after 2 to 90 mins by Western blot analysis; type: cell-based
T2 sequence (whole entry): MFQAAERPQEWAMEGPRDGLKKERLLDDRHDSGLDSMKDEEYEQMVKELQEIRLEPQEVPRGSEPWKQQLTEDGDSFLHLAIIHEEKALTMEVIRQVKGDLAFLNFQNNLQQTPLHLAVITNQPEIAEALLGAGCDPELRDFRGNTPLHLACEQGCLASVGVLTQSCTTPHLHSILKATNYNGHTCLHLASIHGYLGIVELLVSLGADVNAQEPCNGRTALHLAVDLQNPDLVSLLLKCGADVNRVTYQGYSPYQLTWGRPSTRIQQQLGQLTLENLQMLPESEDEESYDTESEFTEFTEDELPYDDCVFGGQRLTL
Procedure, shortened: (§5)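 JURKAT cells pretreated 2 h with 40 µM compound, then ± 20 ng/ml TNF-α for the indicated times. Cytoplasmic and nuclear fractions immunoblotted; loading and fraction purity checked with lamin B and α-tubulin. Blots representative of three independent experiments.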

[13] = molecular target: Transcription factor p65 (Homo sapiens) (UniProt Q04206); test: Inhibition of NF-kappaB p65 subunit translocation from cytoplasm to nucleus in TNF-alpha-stimulated human Jurkat cells at 40 uM preincubated for 2 hrs followed by TNF-alpha challenge measured after 2 to 90 mins by Western blot analysis; type: cell-based; procedure, shortened: as §5
[14] = molecular target: T3, Nuclear factor NF-kappa-B p105 subunit (Homo sapiens) (UniProt P19838); test: Inhibition of NF-kappaB p50 subunit translocation from cytoplasm to nucleus in TNF-alpha-stimulated human Jurkat cells at 40 uM preincubated for 2 hrs followed by TNF-alpha challenge measured after 2 to 90 mins by Western blot analysis; type: cell-based; procedure, shortened: as §5
T3 sequence (whole entry): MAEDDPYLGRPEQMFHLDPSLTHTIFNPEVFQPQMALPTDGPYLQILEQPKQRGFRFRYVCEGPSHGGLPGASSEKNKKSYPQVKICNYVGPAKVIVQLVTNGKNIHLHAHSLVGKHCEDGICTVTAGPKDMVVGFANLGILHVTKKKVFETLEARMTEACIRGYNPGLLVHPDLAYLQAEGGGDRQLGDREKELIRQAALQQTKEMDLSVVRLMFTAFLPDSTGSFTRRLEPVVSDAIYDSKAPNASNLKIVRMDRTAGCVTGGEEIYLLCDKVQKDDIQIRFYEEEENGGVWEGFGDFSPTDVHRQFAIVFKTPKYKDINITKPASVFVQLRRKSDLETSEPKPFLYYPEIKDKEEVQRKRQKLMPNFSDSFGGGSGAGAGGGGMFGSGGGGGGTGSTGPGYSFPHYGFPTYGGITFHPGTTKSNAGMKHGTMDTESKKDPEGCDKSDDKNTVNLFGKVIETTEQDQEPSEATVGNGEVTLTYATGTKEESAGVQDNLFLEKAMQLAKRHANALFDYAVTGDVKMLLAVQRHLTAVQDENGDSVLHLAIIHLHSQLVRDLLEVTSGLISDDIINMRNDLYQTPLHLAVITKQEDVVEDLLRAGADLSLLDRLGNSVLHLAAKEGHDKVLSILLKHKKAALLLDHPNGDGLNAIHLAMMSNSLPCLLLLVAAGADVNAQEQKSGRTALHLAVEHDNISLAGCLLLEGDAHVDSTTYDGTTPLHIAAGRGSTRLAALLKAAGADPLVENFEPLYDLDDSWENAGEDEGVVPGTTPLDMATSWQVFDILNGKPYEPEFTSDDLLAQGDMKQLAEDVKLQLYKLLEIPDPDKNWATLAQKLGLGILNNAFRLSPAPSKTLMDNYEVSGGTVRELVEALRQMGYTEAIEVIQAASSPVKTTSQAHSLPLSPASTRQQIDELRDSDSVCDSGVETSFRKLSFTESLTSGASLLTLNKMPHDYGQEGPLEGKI

T1 sequence (Q00653 whole entry, looked up, one chain of several): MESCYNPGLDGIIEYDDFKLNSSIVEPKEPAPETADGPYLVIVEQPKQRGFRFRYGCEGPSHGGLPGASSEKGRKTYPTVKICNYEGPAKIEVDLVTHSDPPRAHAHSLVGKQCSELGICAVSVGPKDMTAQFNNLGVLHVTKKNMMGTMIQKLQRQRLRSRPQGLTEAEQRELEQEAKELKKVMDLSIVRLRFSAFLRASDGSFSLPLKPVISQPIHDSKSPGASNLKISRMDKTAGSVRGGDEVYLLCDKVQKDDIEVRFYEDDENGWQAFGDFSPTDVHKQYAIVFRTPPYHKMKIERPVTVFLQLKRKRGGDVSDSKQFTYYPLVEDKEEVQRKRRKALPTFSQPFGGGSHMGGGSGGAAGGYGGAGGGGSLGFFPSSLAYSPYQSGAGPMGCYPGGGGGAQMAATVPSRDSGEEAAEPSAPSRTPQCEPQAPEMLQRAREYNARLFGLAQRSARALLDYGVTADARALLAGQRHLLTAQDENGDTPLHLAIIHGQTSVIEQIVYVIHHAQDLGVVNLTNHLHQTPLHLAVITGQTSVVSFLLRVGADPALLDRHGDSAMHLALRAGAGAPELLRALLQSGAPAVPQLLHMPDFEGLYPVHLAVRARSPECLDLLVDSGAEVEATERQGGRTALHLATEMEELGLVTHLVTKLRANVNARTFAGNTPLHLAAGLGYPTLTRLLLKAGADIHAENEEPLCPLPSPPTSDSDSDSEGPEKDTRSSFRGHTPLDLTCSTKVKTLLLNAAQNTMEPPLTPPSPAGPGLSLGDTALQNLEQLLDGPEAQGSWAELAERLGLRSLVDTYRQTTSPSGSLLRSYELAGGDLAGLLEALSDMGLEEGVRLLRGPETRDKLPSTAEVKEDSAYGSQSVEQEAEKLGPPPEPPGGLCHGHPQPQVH
T1 sequence (Q04206 whole entry, looked up, one chain of several): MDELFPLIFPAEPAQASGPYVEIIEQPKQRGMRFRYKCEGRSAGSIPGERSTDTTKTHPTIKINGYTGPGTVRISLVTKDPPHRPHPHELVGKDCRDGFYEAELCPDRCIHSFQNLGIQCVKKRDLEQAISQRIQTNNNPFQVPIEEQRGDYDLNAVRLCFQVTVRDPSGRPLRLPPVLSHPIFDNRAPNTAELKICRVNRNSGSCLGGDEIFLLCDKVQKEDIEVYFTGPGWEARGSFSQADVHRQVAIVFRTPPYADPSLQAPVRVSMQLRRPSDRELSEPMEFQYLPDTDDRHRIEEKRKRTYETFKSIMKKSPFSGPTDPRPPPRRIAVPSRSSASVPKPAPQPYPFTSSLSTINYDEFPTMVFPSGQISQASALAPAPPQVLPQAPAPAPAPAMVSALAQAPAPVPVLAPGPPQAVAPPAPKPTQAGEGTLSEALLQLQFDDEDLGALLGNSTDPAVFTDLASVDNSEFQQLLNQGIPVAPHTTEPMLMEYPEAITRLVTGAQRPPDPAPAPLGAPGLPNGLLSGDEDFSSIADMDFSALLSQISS
Transcription factor p65 (Homo sapiens), sequence (Q04206 whole entry): as the sequence (Q04206 whole entry, looked up, one chain of several) above

| SMILES | inhibition [1] | growth inhibition (GI) (K562) | Activity [2] | Activity (PBMC) | growth inhibition (GI) (Jurkat [3]) | Activity (Jurkat [4]) | growth inhibition (GI) (Jurkat [5]) | growth inhibition (GI) (K652) | inhibition [6] | inhibition [7] | inhibition [8] | Activity (Jurkat [9]) | growth inhibition (GI) (Jurkat [10]) | inhibition [11] | inhibition [12] | inhibition [13] | inhibition [14] |
| --- | --- | --- | --- | --- | --- | --- | --- | --- | --- | --- | --- | --- | --- | --- | --- | --- | --- |
| O=c1cc(O)c2ccccc2o1 | inactive | inactive |  |  |  |  |  |  |  |  |  |  |  |  |  |  |  |
| CCC(=O)c1ccccc1O | inactive | inactive |  |  |  |  |  |  |  |  |  |  |  |  |  |  |  |
| O=C(CC(c1c(O)c2ccccc2oc1=O)c1c(O)c2ccccc2oc1=O)c1ccccc1O |  |  | Active | Non-toxic | Active | Active | Active | Active | Dose-dependent effect | Dose-dependent effect | Dose-dependent effect | Active | Active | Dose-dependent effect | Active | Active | Active |
